A selection: hits, their analogues and other compounds. The true share with any hit is near 1.5%.
STAT3 inh-1: IL-6 driven STAT3 reporter inhibitors, primary screen, U3A cells, luciferase, luminescence, MLSCN library; inhibition, % at 5.5 µM; AID 862, 2007; IL-6 STAT3-luciferase reporter; host cell line lacks STAT1; 190,000 compounds, 0.89% hits;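 active means inhibition above the mean inhibition across all screened compounds plus 3 SD, cut at about 44% in these data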;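 further: 0% = DMSO only wells and 100% = 100 µM nifuroxazide control wells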
TAG inh: inhibitors of triacylglycerol accumulation, primary screen, cell-based, uHTS, fluorescence, H9c2 | H9c2 cells, Nile Red lipid (TAG) fluorescence; cells loaded with 200 µM oleic acid | inhibition, % at 12.5 µM | 230,000 compounds, 0.66% hits;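 active means pattern-corrected inhibition of lipid staining of at least 50% with the nuclear-stain viability signal not falling by more than 50%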;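 further: 0% = DMSO wells and 100% = triacsin C control wells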
STAT1 inh: STAT1 signaling inhibitors, primary screen, cell-based, HTS, luciferase reporter; NIH 3T3 STAT1-luciferase reporter, IFN-gamma, luminescence; inhibition, % at 5.5 µM; 200,000 compounds, 0.35% hits;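 active means inhibition above a set limit, the mean inhibition across all tested compounds plus 3 SD, cut at about 34% in these data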;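 further: 0% = IFN-gamma with DMSO and 100% = IFN-gamma with 300 µM nifuroxazide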
Platelet DG rel: inhibitors of platelet dense granule secretion, primary screen, cell-based, MLPCN, human platelets. human platelet-rich plasma, SFLLRN dense granule ATP release, luminescence. inhibition, %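 (compounds screened at 7.5 µM in platelet-rich plasma)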. 300,000 compounds, 0.22% hits;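 active means mean replicate score, as percent of positive control, at or above 50; inconclusive means mean below 50 but at least one replicate at or above 50; inactive means mean and every replicate below 50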
PPC-1+TRAIL kill: compounds killing PPC-1 cancer cells with TRAIL present, primary screen, TRAIL potentiator project, ATPLite luminescence, uHTS; PPC-1 cells + TRAIL, ATPLite viability luminescence; cell killing (% activity), % at 4 µM or 5 µM; 220,000 compounds, 0.41% hits;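 active means cell killing above 50% in the first pass at 4 µM, then a duplicate retest at 5 µM averaging 50% or more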;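 further: plate controls were cells with TRAIL plus DMSO for no effect and medium-only wells lacking cells for full effect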
Lipid droplet: inhibitors of hepatocyte lipid droplet formation, primary screen, imaging, high-throughput imaging, BODIPY stain | 240,000 compounds, 0.4% hits | inhibition, % at 6.5 µM | AID 1656, 2009 | AML12 mouse hepatocytes, oleate lipid droplets;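 active means lipid droplet intensity inhibited by at least 50%, with more than 500 cells counted; inconclusive means wells with under 300 cells, treated as cytotoxic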
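System: AML12 hepatocytes (mouse). Probe or stimulus: oleic acid at 100 µM to induce lipid droplet formation. Times: overnight treatment with compound plus oleate. Detection: Image-based BODIPY and DAPI two-channel analysis. Evaluation: percent inhibition of filter-corrected integrated lipid droplet intensity per well.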
STAT3 inh-2: STAT3 reporter inhibitors, retest of hits, confirmation, U3A cells, luciferase, luminescence; shares compounds with STAT3 inh-1; IL-6 STAT3 luciferase reporter; cell line lacks STAT1; inhibition, % at 5.7 µM; 1,200 compounds, 45% hits; AID 1265, 2008;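 active means inhibition above the hit cutoff computed for the primary STAT3 screen, cut at about 44% in these data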;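 further: 0% = IL-6 plus DMSO and 100% = IL-6 plus nifuroxazide control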
NFkB inh STAT3ct: NF-kB reporter inhibitors in human cells, confirmation, counter-screen for STAT3 inhibitor project, cell-based, HEK293T, luciferase, TNF-alpha stimulus. 1,200 compounds, 36% hits. inhibition, % at 5.7 µM. TNF-alpha induced. shares compounds with STAT3 inh-1;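 active means inhibition above the mean of solvent-only control wells plus 3 SD, cutoff set per campaign, cut at about 13% in these data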;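 further: 0% = TNF-alpha with DMSO and 100% = TNF-alpha with MG high control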
STAT1 inh 2: STAT1 reporter inhibitors, IFN-gamma induced, confirmation, counter-screen for STAT3 inhibitor project, cell-based, NIH 3T3, luciferase luminescence | inhibition, % at 5.7 µM | shares compounds with STAT3 inh-1 | 1,200 compounds, 27% hits | NIH 3T3 STAT1-luciferase reporter | AID 1317, 2008;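 active means inhibition above the mean plus 3 SD of solvent-only control wells, limit set per screening run, cut at about 16% in these data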;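 further: 0% = DMSO with IFN-gamma and 100% = nifuroxazide control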
Numbers without * were called inactive; ? = inconclusive; · = not tested or not shown.

SMILES	STAT3 inh-1	TAG inh	STAT1 inh	Platelet DG rel	PPC-1+TRAIL kill	Lipid droplet	STAT3 inh-2	NFkB inh STAT3ct	STAT1 inh 2
COc1ccc(CCNc2ncnc3sccc23)cc1OC	89*	-26	24	3	15	-54	89*	40*	31*
CC(=O)Nc1ccc(S(=O)(=O)Oc2cccc(N3C(=O)C4CC=CCC4C3=O)c2)cc1 (stereo unspecified)	10	-39	8	-9	16	-5	·	·	·
Fc1cccc(/C=N/Nc2ccc3ccccc3n2)c1	60*	-11	34	4	-3	-2	17	-4	-82
CC1=C(C(=O)N2CCOCC2)CC(CC(=O)NCc2ccco2)C(=O)N1Cc1ccc(C(C)(C)C)cc1 (stereo unspecified)	·	1	·	·	·	·	·	·	·
NC(=O)C1CCN(c2ccc(S(=O)(=O)N3CCC(Cc4ccccc4)CC3)cn2)CC1	64*	-13	20	-3	26	4	55*	9	8
CC(=O)c1cccc(N=c2scc(-c3ccc(S(=O)(=O)N4CCOCC4)cc3)n2CCO)c1	75*	·	24	-10	39	-34	77*	27*	25*
CC(=O)N(C)C[C@H]1Oc2ncc(Br)cc2C(=O)N([C@H](C)CO)C[C@@H]1C	·	-1	·	·	·	·	·	·	·
Cc1cc(-c2cn3ccccc3n2)c(C)n1-c1ccccc1	58*	-2	0	9	4	-3	21	-18	-83
Cc1cc(C(=O)COC(=O)c2ccccc2O)c(C)n1CC1CCCO1 (stereo unspecified)	·	-5	·	·	·	·	·	·	·
Cn1c(N)c(C(=O)COC(=O)C2Cc3ccccc3CN2S(C)(=O)=O)c(=O)n(C)c1=O (stereo unspecified)	·	5	·	·	·	·	·	·	·
NNC(=O)c1cccc(COc2ccc(Br)cc2)c1	79*	·	32	-3	12	13	71*	33*	31*
COc1ccc(Cc2nc3ccc(C(=O)N(C)Cc4nccn4C)cc3o2)cc1	·	-9	·	·	·	·	·	·	·
Cc1ccccc1N1CCN(C2CCCN(C(=O)CSc3ccccn3)C2)CC1 (stereo unspecified)	·	31	·	·	·	·	·	·	·
Nc1nc(F)nc2c1ncn2[C@@H]1O[C@H](CO)[C@@H](O)[C@H]1O	·	118	·	77*	·	·	·	·	·
Oc1[nH]c2ccccc2c1N=Nc1ccccn1	·	1	·	·	·	·	·	·	·
N#Cc1c(/N=C/c2cccs2)sc2c1CCCCC2	67*	-11	-21	16	-8	4	21	-24	-121
CCOc1ccccc1OCC(=O)NC1CCSc2ccccc21 (stereo unspecified)	·	-8	·	·	·	·	·	·	·
CCCCOc1ccc(Br)cc1CSC(=N)N	58*	8	26	11	21	-14	71*	25*	21*
NS(=O)(=O)c1ccc(CCNc2ncnc3sccc23)cc1	54*	-74	22	3	12	0	48*	13	23*
CC(=O)N1CCN(c2ccc(NC(=O)COc3ccc(Cl)cc3Cl)cc2)CC1	60*	-4	7	-1	20	·	37	2	2
O=C(Nc1ccc(S(=O)(=O)Nc2ncccn2)cc1)c1ccc(Br)cc1	·	21	·	·	·	·	·	·	·
OC(COc1ccccc1)CN1CCN(CC(O)COc2ccccc2)CC1 (stereo unspecified)	2	7	13	-3	10	12	·	·	·
COc1ccccc1N1CCN(C(=O)CSc2nc3ccccc3nc2N2CCCCC2)CC1	·	15	·	20	·	14	·	·	·
Cc1cc(C(=O)CSc2ncnc3ccccc23)c(C)n1C1CC1	·	-15	·	·	·	·	·	·	·
Cc1cccc(NC(=O)c2cnc3sccn3c2=O)c1	·	7	-28	25	44	-10	·	·	·
SMILES	STAT3 inh-1	TAG inh	STAT1 inh	Platelet DG rel	PPC-1+TRAIL kill	Lipid droplet	STAT3 inh-2	NFkB inh STAT3ct	STAT1 inh 2
Clc1ccc(OCCN2CCN(c3ncnc4sccc34)CC2)cc1	89*	·	29	0	24	-81	88*	34*	23*
CCOC(=O)Nc1ccc(N2CCOCC2)c(S(=O)(=O)Nc2ccc(Cl)cc2)c1	·	-9	·	·	·	·	·	·	·
Cc1cc(C(=O)COC(=O)c2n[nH]c3ccccc23)c(C)n1CC1CCCO1 (stereo unspecified)	64*	-10	1	7	4	·	20	-5	-70
CC1Cc2cc(-c3csc(NC(=O)Cc4cccs4)n3)ccc2N1S(C)(=O)=O (stereo unspecified)	79*	·	6	-6	1	-4	79*	29*	14
Cc1cc(C(=O)CSc2nnc(N)s2)c(C)n1Cc1cccs1	51*	·	-12	-16	36	-3	36	8	-46
Nn1cnnc1SCC(=O)N1CCc2ccccc2C1	·	-1	·	·	·	·	·	·	·
O=C(CCCN1C(=O)S/C(=C\c2ccccc2)C1=O)NNC(=O)c1ccccc1O	64*	-14	24	14	21	-6	56*	35*	4
COc1ccc(N(C(C)C(=O)NN=C2CCCCCCC2)S(C)(=O)=O)cc1 (stereo unspecified)	10	·	1	1	8	-2	·	·	·
CC(=O)c1ccc(OCC(=O)Nc2ccccc2N2CCCC2)cc1	·	-3	·	-5	·	-5	·	·	·
CC(C)OCCCNc1ncnc2c1[nH]c1ccccc12	66*	·	29	-3	25	-12	62*	18*	32*
COC(=O)c1nn(-c2ccc(-c3ccccc3)cc2)cc1O	74*	11	5	64*	7	·	35	-3	-2
COc1cc(NC(=O)Cc2nn(C)c(=O)c3ccccc23)cc(OC)c1	48*	-36	21	1	8	-6	35	7	17*
CCCCN(C=O)c1c(CC)nc2ccc(C(=O)N(C)Cc3ccco3)cn12	·	6	·	·	·	·	·	·	·
CCO[C@H]1OC(C(=O)NCc2nc3ccccc3[nH]2)=C[C@@H](c2cn(C(C)=O)c3ccccc23)[C@@H]1CCCO	·	·	·	2	·	·	·	·	·
O=C(Nc1nc2c(s1)CCCC2)c1ccc(Br)o1	46*	-5	-72	18	36	·	12	-30	-122
COc1cc(NC(=O)c2ccc([N+](=O)[O-])o2)ccc1NC(=O)c1cccs1	44*	84	-14	5	23	12	28	5	-14

High-throughput results as filed in PubChem BioAssay.
